Substitutions are numbered along the chain they refer to.
Key:
SHOC2(WT)–NRAS(Q61K) = target: T1, SHOC2(WT)–NRAS(Q61K) (Homo sapiens, UniProt Q9UQ13); test: SHOC2–NRAS; type: cell-based
T1 sequence (Q9UQ13 1-582): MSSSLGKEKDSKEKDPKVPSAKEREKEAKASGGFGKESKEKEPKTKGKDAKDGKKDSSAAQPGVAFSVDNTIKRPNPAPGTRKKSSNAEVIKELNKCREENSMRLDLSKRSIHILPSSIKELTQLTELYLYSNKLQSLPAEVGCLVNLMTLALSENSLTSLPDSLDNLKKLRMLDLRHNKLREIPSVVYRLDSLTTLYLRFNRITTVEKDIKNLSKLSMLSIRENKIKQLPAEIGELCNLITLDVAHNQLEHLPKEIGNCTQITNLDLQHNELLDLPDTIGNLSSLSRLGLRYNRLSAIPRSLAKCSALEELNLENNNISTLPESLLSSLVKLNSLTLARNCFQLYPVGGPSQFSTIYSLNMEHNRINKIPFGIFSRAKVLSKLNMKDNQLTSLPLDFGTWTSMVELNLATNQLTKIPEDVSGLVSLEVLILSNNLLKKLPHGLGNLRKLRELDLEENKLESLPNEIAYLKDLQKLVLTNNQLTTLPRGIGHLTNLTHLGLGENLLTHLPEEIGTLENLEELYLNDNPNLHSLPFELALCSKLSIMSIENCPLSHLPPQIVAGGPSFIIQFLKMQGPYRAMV
How it was run: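 Monoclonal HEK 293T lines stably expressed full-length SHOC2–SmBiT with LgBiT–NRAS(Q61K); a SmBiT–128-aa linker–LgBiT line served as control. Cells were kept in DMEM with 10% FCS. 20,000 cells per well were seeded in medium with 0.1% FCS and held 2 h at 37 °C. Test compound was given for 4 h (seven-point 1:3, 30 µM to 40 nM). Medium was then replaced with phenol-red-free Opti-MEM plus NanoGlo Live substrate (1:60). n = 3 biological samples.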

Mel Juso cell line = test: RNA-seq global transcriptome analysis; type: cell-based, human; conditions: 4 h and 24 h, 30 µM and 100 µM
[1] = test system: RAS mutant and wild-type cell lines; test: Immunoblot of MAPK signalling in a panel of RAS mutant and wild-type cell lines; type: cell-based, human; conditions: 4 h, 30 µM
SHOC2 (80–582) = target: T2, SHOC2 (80–582) (Homo sapiens, UniProt Q9UQ13); test: SPR to assess affinity of low-molecular-weight ligands on immobilized SHOC2; type: binding; conditions: versus (R)-5
T2 sequence (Q9UQ13 80-582): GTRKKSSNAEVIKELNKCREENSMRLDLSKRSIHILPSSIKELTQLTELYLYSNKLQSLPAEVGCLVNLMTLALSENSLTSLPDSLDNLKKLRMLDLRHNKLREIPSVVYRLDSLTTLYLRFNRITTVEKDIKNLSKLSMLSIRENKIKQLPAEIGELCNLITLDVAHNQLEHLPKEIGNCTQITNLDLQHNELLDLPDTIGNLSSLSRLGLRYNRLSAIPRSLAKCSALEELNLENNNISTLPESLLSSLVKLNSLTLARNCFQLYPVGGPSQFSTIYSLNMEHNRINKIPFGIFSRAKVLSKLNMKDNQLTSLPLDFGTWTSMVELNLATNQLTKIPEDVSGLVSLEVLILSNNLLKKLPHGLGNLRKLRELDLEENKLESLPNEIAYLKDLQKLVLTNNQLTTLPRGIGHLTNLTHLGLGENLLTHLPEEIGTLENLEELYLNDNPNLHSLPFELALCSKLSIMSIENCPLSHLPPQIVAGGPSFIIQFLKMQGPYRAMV

A375 cells [2] = test: Incucyte 3D cell proliferation; type: cell-based, human; conditions: BRAF(V600E) melanoma A375; twice-a-week treatment, 30 µM
How it was run: (§1)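 Cells were seeded in sextuplicate in ultralow-attachment round-bottom plates in 10% FCS medium, spun 3 min at 200g and left 24 h to form spheroids or aggregates. They were dosed with 30 µM test compound or DMSO twice weekly at 37 °C, 5% CO2, and imaged by Incucyte every 6 h for three weeks at ×10. Data are mean ± s.d., n = 6; two independent experiments.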

[3] = test system: RAS mutant and RAS WT cell lines; test: Incucyte 3D cell proliferation, panel of RAS mutant and RAS WT cell lines; type: cell-based, human; conditions: 30 µM
How it was run: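 For spheroid or aggregate formation, cells were seeded in sextuplicate in ultralow-attachment round-bottom plates in 10% FCS medium, centrifuged 3 min at 200g and left 24 h. They were treated with 30 µM test compound or DMSO at 37 °C, 5% CO2, and imaged on an Incucyte every 6 h for three weeks at ×10.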

MELJUSO cells [4] = test: Immunoblot of MAPK signalling; type: cell-based, human
How it was run: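 MELJUSO cells were treated either with increasing doses for 24 h or with 30 µM over a time course. Lysis was in 1% Triton X-100/Tris-HCl pH 7.4/NaCl/EDTA buffer with phosphatase and protease inhibitors, then clearing at 13,000 rpm, 4 °C, 20 min and BCA protein assay. Immunoblots of the time course were quantified by densitometry as pCRAF/CRAF and pERK/ERK. Two independent experiments were run.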

SHOC2(G290A)–NRAS(Q61R) = target: T3, SHOC2(G290A)–NRAS(Q61R) (Homo sapiens, UniProt Q9UQ13, G290A); test: TR-FRET assay with resistant mutant SHOC2; type: binding
T3 sequence (Q9UQ13 1-582 G290A): T1 sequence (Q9UQ13 1-582) with G290A

A375 cells [5] = test: Immunoblot of MAPK signalling; type: cell-based, human; conditions: BRAF(mut) melanoma cells A375, 30 µM, time course
How it was run: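 A375 cells got 30 µM test compound and were collected at several time points. They were cleared at 13,000 rpm, 4 °C, 20 min, protein was quantified by BCA, and samples were immunoblotted. Two independent experiments were run.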

GTP-loaded RAS = test: Active RAS pull-down assay; type: cell-based, human; conditions: Mel Juso and A375 cells, 30 µM, 2 h and 4 h
How it was run: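 Cells were treated with 30 µM test compound or DMSO for 2 h and 4 h, then lysed per the kit. 400 µg lysate was rotated with Raf-RBD beads for 1 h at 4 °C. Bound protein was eluted in 2× Laemmli buffer, boiled 5 min at 95 °C and immunoblotted alongside total lysates. Two independent experiments were run.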

SHOC2–NRAS(Q61R) = target: T4, SHOC2–NRAS(Q61R) (Homo sapiens, UniProt Q9UQ13); test: TR-FRET competitive binding assay SHOC2–NRAS Q61R:GTP; conditions: versus (R)-5
T4 sequence (Q9UQ13 1-582): T1 sequence (Q9UQ13 1-582)

MELJUSO cells [6] = test: Incucyte 3D cell proliferation; type: cell-based, human; conditions: RAS(Q61L) melanoma MELJUSO; twice-a-week treatment, 30 µM
How it was run: as §1

SHOC2(G290A)–NRAS(Q61K) = target: T5, SHOC2(G290A)–NRAS(Q61K) (Homo sapiens, UniProt Q9UQ13, G290A); test: SHOC2; type: cell-based
T5 sequence (Q9UQ13 1-582 G290A): T1 sequence (Q9UQ13 1-582) with G290A
How it was run: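 HEK 293T cells were plated at 20,000 per well and incubated overnight at 37 °C, 5% CO2. They were then transiently transfected with SHOC2(G290A)–SmBiT and LgBiT–NRAS(Q61K) and incubated overnight again. Test compound was added for 4 h as a seven-point 1:3 series from 10 µM […], from stock in DMSO/H2O 90:10. NanoGlo Live substrate (1:60 in phenol-red-free Opti-MEM) was then added.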

CC(C)(C(=O)O)[C@@H](NC(=O)Cc1cccc(I)c1)c1ccc2oc(=O)[nH]c2c1 [Compound 7, (S)-3-(2-(3-iodophenyl)acetamido)-2,2-dimethyl-3-(2-oxo-2,3-dihydrobenzo[d]oxazol-5-yl)propanoic acid]
activity in SHOC2(WT)–NRAS(Q61mut) NanoBiT assay (SHOC2(WT)–NRAS(Q61K)): no activity
transcriptome changes, RAS/MAPK-associated genes (Mel Juso cell line): no significant changes
MAPK signalling in all cell models tested [1]: inert

CC(C)(C(=O)O)[C@H](NC(=O)Cc1cccc(I)c1)c1ccc2oc(=O)[nH]c2c1 [Compound 6, (R)-3-(2-(3-iodophenyl)acetamido)-2,2-dimethyl-3-(2-oxo-2,3-dihydrobenzo[d]oxazol-5-yl)propanoic acid]
activity in SHOC2(WT)–NRAS(Q61mut) NanoBiT assay (SHOC2(WT)–NRAS(Q61K)): selective displacement
transcriptome changes, RAS/MAPK-associated genes (Mel Juso cell line): dose-dependent and time-dependent modulation
MAPK signalling in EGFRΔex19 cells [1]: only minor effects
MAPK signalling in wild-type RTK/RAS or BRAF(V600E) mutant cell lines [1]: no detectable effect
MAPK signalling in RAS mutant settings ([1]; Q61L, G12D and G12C mutant conditions): downregulated MAPK signalling
fold higher potency in SPR assay (SHOC2 (80–582)): 10 fold
3D cell proliferation (A375 cells [2]): but not of BRAF(V600E)
3D proliferation in wild-type RAS settings ([3]; including EGFRΔex19 cells): none
3D proliferation of RAS mutant models ([3]; prolonged treatment): anti-proliferative effects
inhibited CRAF (phospho-S259) levels (MELJUSO cells [4]; MELJUSO, 30 µM, time course): increased levels
MEK and ERK phosphorylation (MELJUSO cells [4]; NRAS(Q61mut) melanoma cells MELJUSO, 24 h increasing doses): dose-dependent inhibition
activity in SHOC2(G290A)–NRAS(Q61R) TR-FRET (SHOC2(G290A)–NRAS(Q61R)): fully abolish compound 6 activity
pERK or pMEK inhibition (A375 cells [5]): did not show any pERK or pMEK inhibition
RAS–GTP loading (GTP-loaded RAS): unaffected
fold higher potency in TR-FRET assay (SHOC2–NRAS(Q61R)): 10 fold
3D cell proliferation (MELJUSO cells [6]): suppressed the cell proliferation
activity in SHOC2(G290A)–NRAS(Q61mut) NanoBiT assay (SHOC2(G290A)–NRAS(Q61K)): no activity

Source: PMC12137120 (Nature, 2025)
